# The list is not random: actives were taken first. Their share in the collection is about 1.9%.
# TbHK1 inh – blocks Trypanosoma brucei hexokinase 1 activity. recombinant TbHK1, G6PDH-coupled NADH A340. inhibition, % at 10 µM. actives 0.11% (n = 220,000). AID 1430;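 active = inhibition of 50% or more in the single-dose primary screen; inactive = inhibition below 50%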
# Hck Nef HTS – human Hck-Nef kinase inhibition; P08631; Recombinant Hck-YEEI plus Nef, Z-Lyte FRET kinase assay; inhibition, % at 20 µM; actives 0.68% (n = 220,000); AID 463187;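 active = Hck-Nef kinase inhibition above about 50%, limit read from the data; inactive = inhibition below that limit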;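 also: 0% = DMSO with Hck plus Nef and 100% = Hck alone without Nef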
# Runt-CBFb FRET – Runt domain-CBFb interaction inhibition | Q01196+Q13951 | Cerulean-Runt/Venus-CBFb FRET ratio 530/480, 1 h | inhibition, % at 20 µM | actives 0.46% (n = 220,000) | AID 1496;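 active = inhibition over about 50% at 20 µM in the single-dose screen, limit read from the data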;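 also: 0% = DMSO wells and 100% = excess unlabeled CBFb competitor control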
# Target sequence (Q01196 whole entry, looked up, the tested form may be a part): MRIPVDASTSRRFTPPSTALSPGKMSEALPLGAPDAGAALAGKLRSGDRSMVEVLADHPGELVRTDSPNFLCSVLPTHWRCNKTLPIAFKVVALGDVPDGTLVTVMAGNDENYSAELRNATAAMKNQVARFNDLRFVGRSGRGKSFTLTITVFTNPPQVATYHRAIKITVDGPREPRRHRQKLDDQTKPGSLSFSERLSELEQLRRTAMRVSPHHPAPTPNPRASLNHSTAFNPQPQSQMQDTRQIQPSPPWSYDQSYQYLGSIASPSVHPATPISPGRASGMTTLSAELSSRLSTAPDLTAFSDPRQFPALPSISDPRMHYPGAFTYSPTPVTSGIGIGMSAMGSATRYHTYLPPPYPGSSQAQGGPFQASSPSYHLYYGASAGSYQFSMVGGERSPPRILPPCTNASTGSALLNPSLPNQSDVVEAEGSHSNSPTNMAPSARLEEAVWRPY
# Target sequence (Q13951 whole entry, looked up, the tested form may be a part): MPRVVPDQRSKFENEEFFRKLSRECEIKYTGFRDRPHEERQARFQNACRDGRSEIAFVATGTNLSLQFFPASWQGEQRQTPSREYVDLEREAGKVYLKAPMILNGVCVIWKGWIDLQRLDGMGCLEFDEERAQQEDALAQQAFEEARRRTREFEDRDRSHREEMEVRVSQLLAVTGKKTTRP
#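 test system = Cerulean-Runt domain fusion protein, energy donor | probe or stimulus = Venus-CBFb binding partner, 100 nM | incubation = two 1 h room-temperature incubations shielded from light | detection = fluorescence energy transfer, 422 nm excitation, 530/480 nm emission | measure = loss of energy transfer signal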
# RanGTP-Impb inh – disruptors of Ran-importin-beta complex formation – biochemical, FRET, CFP-Ran, YFP-importin-beta, homogeneous, primary screen. cell-free CFP-Ran/YFP-importin-beta FRET ratio. inhibition, % (no concentration beside the values). actives 1.1% (n = 300,000);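 active = more than half of the replicate wells show a fall in the fluorescence ratio signal beyond about 16%, limit read from the data, passing the limit was not always enough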;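 also: 0% = DMSO wells and 100% = Ran loaded with GDP instead of GTP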
# Runt-SMMHC FRET – inhibitors of human RUNX1 Runt domain binding to CBFb-SMMHC; Q01196+Q13951; Cerulean-Runt/Venus-CBFb-SMMHC FRET ratio 530/480, 1 h; inhibition, % at 20 µM; actives 0.74% (n = 220,000); AID 1434;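 active = mean inhibition across duplicate retests at 20 µM reaching about 50%, limit read from the data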;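 also: 0% = DMSO wells and 100% = wells with excess untagged CBFb-SMMHC; inhibitors lower the FRET ratio by blocking Runt binding to CBFb-SMMHC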
# YIC counter – counter-screen YIC FRET for RanGTP-importin-beta inhibitors; actives 40% (n = 1,000); shares compounds with RanGTP-Impb inh; Purified YIC probe, intramolecular FRET ratio YFP/CFP; AID 435026; IC50, µM;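 active = fitted half-maximal inhibitory concentration no more than tenfold above the top dose tested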
# * marks the source's active call; other numbers are inactive results; i = inactive; ? = inconclusive; . = no result shown.
SMILES,TbHK1 inh,Hck Nef HTS,Runt-CBFb FRET,RanGTP-Impb inh,Runt-SMMHC FRET,YIC counter
NNC(=O)c1cc2nc(-c3cccs3)cc(C(F)(F)F)n2n1,-11,-31,2,27*,3,>50
CC1CCCCN1Cc1c(O)ccc2c(=O)c(-c3nc4ccccc4s3)coc12 (stereo not drawn),-49,43,10,38*,25,<0.38*
N=c1c(S(=O)(=O)c2ccc(Br)cc2)cc2c(=O)n3ccccc3nc2n1C1CCCCC1,.,.,.,22*,.,>50
COc1ccccc1CNS(=O)(=O)c1ccc2c(c1)NC(=O)C(C)S2 (stereo not drawn),.,.,.,0,.,.
CCOC(=O)C1CCCN(S(=O)(=O)c2cc(Br)cc3c2N(C(C)=O)CC3)C1 (stereo not drawn),.,.,.,1,.,.
C[C@H](CO)N1C[C@H](C)[C@@H](CN(C)S(=O)(=O)c2cccs2)Oc2ccc(NC(=O)Cc3ccccc3)cc2CC1=O,.,.,.,.,.,>50
C/C(=N\NC(=O)C(C)Sc1ccccc1)c1ccc([N+](=O)[O-])cc1 (stereo not drawn),.,.,.,-1,.,.
CCOC(=O)c1sc(NC(=O)C2CCCO2)c(C(=O)OCC)c1C (stereo not drawn),.,.,0,.,0,.
Cc1ccc(C(=O)Sc2cccccc2=O)cc1,.,.,.,4,.,.
COc1ccc(NC(=O)CN2C(=O)CC(C)S(=O)(=O)c3ccccc32)cc1 (stereo not drawn),.,.,.,18*,.,>50
COc1ccccc1NS(=O)(=O)c1ccc(Cl)c(NC(=O)c2sc3cc(Cl)ccc3c2Cl)c1,-13,-2,-1,2,-3,.
CCOc1cc(/C=C(/C#N)c2ccc(F)cc2)ccc1OCc1ccc(C(=O)O)o1,-12,27,-1,-1,-4,.
COc1ccc2cc(C(=O)N/N=C/c3sc4ccccc4c3O)ccc2c1,-4,-9,-39,22*,-175,i
O=C(OC(C(=O)NCc1ccc2c(c1)OCO2)c1ccncc1)c1ccc(Cl)nc1 (stereo not drawn),7,-15,-1,0,-1,.
COc1ccc(/C=C(/C#N)C(=O)Nc2cccnc2)cc1OC,-41,9,0,-1,1,.
COc1cc2oc(-c3ccc(O)cc3)cc(=O)c2c(OC)c1O,-57,8,44,4,9,.
CCOC(=O)c1c(NC(=O)C2CCCCC2)sc2c1CCN(CC)C2,.,.,.,20*,.,>50
COc1cc(OC)cc(-c2cc3nc(C)cc(N4CCN(C(=O)c5ccco5)CC4)n3n2)c1,-17,2,12,29*,26,3.7*
CCn1c(=O)cc(N2CCC3(CC2)OCCO3)[nH]c1=O,1,3,3,24*,1,>50
CCOC(=O)C1CCN(C(=O)c2ccc(Cl)c(Cl)c2)CC1,-7,-1,1,.,8,.
O=C(Nc1c2c(nc3c1CCC3)CCCC2)c1ccccn1,-4,3,0,-5,1,.
N#C/C(=C/c1ccc(O)c(O)c1)C(=O)NCc1ccc(Cl)cc1,.,.,.,7,.,.
Cc1nnc(-c2cnn(C)c2N)n1CCCN1CCOCC1,-6,-7,0,-1,4,.
O=C(CSc1nnc(-c2ccc(F)cc2)o1)Nc1ccc(S(=O)(=O)N2CCCC2)cc1,7,2,-2,17*,1,>50
Cc1cc(Cl)c(S(=O)(=O)N2CCCC2)cc1OCC(=O)NC1CCCCC1,-5,-2,-3,24*,-1,>50
SMILES,TbHK1 inh,Hck Nef HTS,Runt-CBFb FRET,RanGTP-Impb inh,Runt-SMMHC FRET,YIC counter
Cc1c(CC(=O)NCC(=O)N[C@H](Cc2ccccc2)C(=O)O)c(=O)oc2cc(O)ccc12,.,.,.,16*,.,46*
COc1ccc(C(=O)COc2ccccc2C(=O)Nc2ccccc2)cc1,-5,3,0,3,4,.
Cn1c(SCC(=O)Nc2ccc3c(c2)OCCO3)nnc1-c1ccncc1,.,.,.,3,.,.
CC(=O)c1cccc(NC(=O)CC2S/C(=N/N=C/c3cccs3)NC2=O)c1 (stereo not drawn),-15,31,-1,-1,-4,.
O=C(c1nc2ccccn2c1CNCCCn1cccn1)N1CCCC1,-12,9,0,1,3,.
CN(C)c1cc(Cl)c2nonc2c1N,-1,-2,2,1,-2,.
COc1cc(NC(=O)C2CC2)c(OC)cc1NC(=O)c1ccco1,.,.,.,19*,.,>50
CC(=O)N1N=C(c2ccccc2)CC1c1cccs1 (stereo not drawn),.,.,.,3,.,.
COc1ccc(-n2c(=O)c3c4c(sc3n3c(=S)[nH]nc23)CCCC4)cc1,38,1,23,?,12,.
CCN(C1CCCCC1)S(=O)(=O)CCNC(=O)c1ccc2c(c1)OCO2,.,.,.,-5,.,.
Cc1cc(C)c[n+](-c2nc3ccccc3nc2[N-]S(=O)(=O)c2ccc(Br)s2)c1,-10,-1,34,30*,78*,7.9*
Cc1ccc(S(=O)(=O)NCCN(CCNS(=O)(=O)c2ccc(C)cc2)S(C)(=O)=O)cc1,-2,0,-4,21*,-3,>50
COc1ccc(CC(=O)Nc2cccc(S(=O)(=O)N3CCCCCC3)c2)cc1OC,38,1,1,4,-3,.
CCOC(=O)/C(C#N)=C/c1c(N2CCN(c3ccc(OC)cc3)CC2)nc2c(C)cccn2c1=O,.,.,.,20*,.,>50
CC1Cc2cc(/C(O)=C3/C(=O)C(=O)N(Cc4ccncc4)C3c3ccc(N(C)C)cc3)ccc2O1 (stereo not drawn),.,.,.,22*,.,>50
COc1ccc(C2/C(=C(/O)c3ccc4c(c3)CC(C)O4)C(=O)C(=O)N2Cc2cccnc2)cc1 (stereo not drawn),.,.,.,1,.,.
COc1ccc(OC)c(N(CC(=O)O)S(=O)(=O)c2ccc(OC)c(OC)c2)c1,0,-2,0,21*,1,>50
Cn1c(=O)[nH]c2c(nc(-c3ccc(Cl)cc3)n2C)c1=O,.,.,.,18*,.,32*
COc1ccc2c(C)c(C)c(=O)oc2c1OC,-19,18,-1,-1,0,.
O=C(NCc1cccnc1)C12CC3CC(CC(Cl)(C3)C1)C2,.,.,.,2,.,.
CC(=O)N1CCN(Cc2nc3ccc(Cl)cc3n2CCO)CC1,.,.,.,28,.,.
COc1ccc(-n2cnc3cc(NCc4cccs4)ccc32)cc1,3,12,-1,19*,1,>50
C=CCN1C(=O)[C@]2(c3ccccc31)C1CCCC=C1C(C#N)=C(N)C2(C#N)C#N (stereo partly drawn),-1,1,-7,-1,-37,.
CCC(=O)N(C)/C=C1\Sc2ccccc2C1=O,-2,4,.,20*,154*,>50
Cc1ccc(C(=O)N/C(=C\c2ccc3c(c2)OCO3)C(=O)Nc2ccc(C(=O)O)cc2)cc1,-20,2,0,4,-1,.
CC1=C(C(=O)OC(C)C)C(c2cccnc2)C2=C(CC(C)(C)CC2=O)N1 (stereo not drawn),-4,34,77*,19*,102*,23*
Cc1cccn2c(=O)c(/C=C(\C#N)C(N)=O)c(Oc3ccccc3)nc12,-21,16,11,25*,119*,1.6*
Cn1cccc1C1NC(=O)c2c(sc3c2CCC(C(C)(C)C)C3)N1 (stereo not drawn),-9,1,3,-2,1,.

# Screening data as filed in PubChem.
